STAT3 act-1: STAT3 signaling activation | U3A cells, IL-6 STAT3-luciferase reporter, luminescence; 100% = signal with IL-6 EC80 alone | activation (% of control), % at 5.6 µM | hit rate 0.91% among 190,000 | AID 871;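 active = activation above the screen-wide mean of compound activation plus 3 SD, cut at about 130% in these data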;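 note: 0% = background luminescence of wells with medium and substrate only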
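Test system: Human STAT1-deficient U3A cells with stable STAT3-luciferase reporter | Also added: Interleukin-6, 33 ng/mL | Timing: Compound pre-incubation 1 h before IL-6, then 6 h stimulation at 37 °C | Technique: Luciferase reporter luminescence | Read-out: Percent of IL-6-only median luminescence | Benchmarks: IL-6-only wells as 100% reference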
APP 5'UTR act: activates APP 5'UTR luciferase reporter; SH-SY5Y APP 5'UTR luciferase reporter, luminescence; zero percent = DMSO vehicle wells; activation, % at 2 µM; hit rate 1% among 190,000; AID 1276;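 active = activation above a set limit, based on mean plus 3 SD of controls, cut at about 140% in these data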
NF-kB neuron act: raises NF-kB expression in human neuronal cells; hit rate 1.6% among 190,000; NF-kB reporter expression; active compounds read high; AID 1239; fold change at 12.5 µM; in the data active = fold change above about 3.3
STAT3 blocker: STAT3 signaling inhibition. U3A cells, IL-6 STAT3-luciferase reporter, luminescence; host cell line lacks STAT1. inhibition, % at 5.5 µM. hit rate 0.89% among 190,000;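 active = inhibition above the mean inhibition across all screened compounds plus 3 SD, cut at about 44% in these data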;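 note: 0% = DMSO only wells and 100% = 100 µM nifuroxazide control wells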
STAT1 act-1: STAT1 signaling activation | activation (% of control), % at 5.5 µM | AID 932 | hit rate 2.6% among 200,000 | NIH 3T3 STAT1-luciferase reporter, IFN-gamma, luminescence; 100% = IFN-gamma alone, no compound;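 active = activation above the screen-wide mean activation plus 3 SD, cut at about 130% in these data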;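 note: raw ratio to IFN-gamma control signal so 100% means no change and 0% no light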
STAT1 inh: STAT1 signaling inhibition | NIH 3T3 STAT1-luciferase reporter, IFN-gamma, luminescence | inhibition, % at 5.5 µM | hit rate 0.35% among 200,000 | AID 920;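 active = inhibition above a set limit, the mean inhibition across all tested compounds plus 3 SD, cut at about 34% in these data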;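 note: 0% = IFN-gamma with DMSO and 100% = IFN-gamma with 300 µM nifuroxazide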
STAT3 act-2: confirmation of STAT3 signaling activators; AID 1267; U3A STAT3-luciferase reporter, IL-6 potentiation, luminescence; U3A cells lack STAT1; 100 means same as IL-6 alone; shares compounds with STAT3 act-1; hit rate 64% among 1,200; potentiation (% of control), % at 5.7 µM;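 active = percent activation of the STAT3 luciferase reporter above a set limit taken from the earlier primary screen, cut at about 130% in these data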;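 note: 0% = background signal of medium plus substrate and 100% = median of IL-6 with DMSO wells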
NFkB act 2: NF-kappaB activation in STAT3 activator counter-screen. shares compounds with STAT3 act-1. human cells, NF-kappaB reporter activation. activation (% of control), % at 5.7 µM. hit rate 11% among 1,200. AID 1309; in the data active = activation above about 120%;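 note: reporter induced by TNF-alpha stimulation; 100% = median of stimulated DMSO wells and 0% = no signal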
STAT1 act-2: counter-screen for STAT3 activators: STAT1 activation. activation (% of control), % at 5.7 µM. hit rate 13% among 1,200. NIH 3T3 STAT1-luciferase reporter, IFN-gamma, luminescence. shares compounds with STAT3 act-1;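 active = activation above the solvent-only control well mean plus 3 SD, set per screening run, cut at about 120% in these data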;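 note: 100% = IFN-gamma with DMSO median signal so 100% means no change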
Numbers without * were called inactive; x = no result shown. The list is not random: actives were taken first. Their share in the collection is about 4.9%.

SMILES | STAT3 act-1 | APP 5'UTR act | NF-kB neuron act | STAT3 blocker | STAT1 act-1 | STAT1 inh | STAT3 act-2 | NFkB act 2 | STAT1 act-2
CCOc1ccccc1C(=O)NN1C(=O)CCC1=O | 143* | 6 | 0.96 | -43 | 97 | 3 | 155* | 102 | 107
COc1cc(OC)c(-c2nc3ccccc3s2)cc1OC | 149* | 26 | 0.98 | -51 | 106 | -9 | 154* | 104 | 114
CC(=O)NC(Nc1c(C)n(C)n(-c2ccccc2)c1=O)C(Cl)(Cl)Cl (stereo not drawn) | 101 | 9 | x | 4 | 94 | 5 | x | x | x
CC(=O)c1ccc(N2C(=O)[C@@H]3C(CCC(N)=O)NC4(C(=O)Nc5c4ccc(Cl)c5C)[C@@H]3C2=O)cc1 (stereo partly drawn) | 137* | 0 | 0.96 | -38 | 86 | 16 | 128 | 102 | 91
CCCN(CCC)C(=O)c1cc(-c2ccc3c(c2)OCO3)nc2ccccc12 | 154* | 0 | 0.85 | -64 | 102 | -2 | 138* | 101 | 93
O=S(=O)(c1ccc(Br)cc1)N1CCN(c2ccc3nnc(-c4ccccc4)n3n2)CC1 | 167* | 5 | 0.67 | -69 | 100 | -1 | 144* | 109 | 101
Cc1ccccc1Nc1nnc(SCC(=O)Nc2ccccc2[N+](=O)[O-])s1 | 126 | 13 | 0.81 | -26 | 107 | -8 | x | x | x
O=C(Nc1nc(-c2ccc(F)c(F)c2)cs1)c1ccc(OCC2CCCO2)cc1 (stereo not drawn) | 95 | 24 | 0.99 | 1 | 110 | -11 | x | x | x
O=C1c2ccccc2C(=O)N1CCC1=CCCCC1 | 141* | 22 | 1.3 | -41 | 121 | -23 | 121 | 122* | 132*
COc1ccc(C(=O)NCC(=O)OCC(=O)NCc2cccs2)cc1 | 105 | 19 | 1 | -1 | 106 | -6 | x | x | x
COc1ccccc1-c1cc(C(=O)N/N=C/c2ccc(C)s2)c2ccccc2n1 | 139* | 10 | 2.7 | -49 | 92 | 9 | 137* | 101 | 106
O=c1cc(CN2CCN(S(=O)(=O)c3ccc4ccccc4c3)CC2)nc2sccn12 | 105 | 1 | 0.88 | 5 | 99 | -1 | x | x | x
COc1ccccc1-c1nc(SCC(=O)O)n[nH]1 | 137* | -3 | 1.9 | -40 | 107 | -7 | 125 | 107 | 102
CCN(CC)c1nc2cc(C)ccc2cc1/C=C(\C#N)C(N)=O | 102 | 25 | 0.86 | -2 | 102 | -1 | x | x | x
Cc1ccc(S(=O)(=O)Nc2ccnc(-c3cccnc3)n2)cc1 | 94 | -4 | 0.87 | 9 | 99 | 1 | x | x | x
Cc1nn(-c2ccccc2)c(Cl)c1CN(C(=O)CCl)c1cccc2ccccc12 | 105 | -5 | 0.17 | -8 | 95 | 6 | x | x | x
Cc1cccc(CN2CCN(Cc3nc4c(s3)CCCC4)CC2CCO)n1 (stereo not drawn) | 108 | -7 | 1.1 | -3 | 91 | 7 | x | x | x
CCN=C1NN=C(c2cc(C)n(CCc3ccccc3)c2C)CS1 | 104 | -6 | 0.93 | -4 | 108 | -9 | x | x | x
O=c1oc2ccccc2cc1-c1ccccc1 | 98 | 44 | 1.7 | 7 | 127 | -32 | x | x | x
Cn1c(N)c(C(=O)c2ccc(F)cc2F)c(=O)n(C)c1=O | 87 | 18 | 0.99 | 10 | 100 | 0 | x | x | x
O=C(CCCn1c(=O)oc2ccccc21)N1CCc2ccccc2C1 | 161* | 11 | 1.3 | -68 | 100 | 0 | 152* | 109 | 108
COc1ccc(CNC(=O)CSc2ccsc2[N+](=O)[O-])cc1 | 110 | 35 | 2.5 | -9 | 119 | -19 | x | x | x
Cc1cc(NC(=O)CS(=O)(=O)Cc2ccccc2)no1 | 92 | -23 | 1.1 | 14 | 104 | -5 | x | x | x
CC(=O)Nc1ccc(N/C=C(\C=O)c2nc3ccccc3o2)cc1 | 147* | -20 | 1.2 | -57 | 98 | 3 | 151* | 94 | 103
CC1CCCCN1Cc1c(O)ccc2c(=O)c(-c3nc4ccccc4s3)c(N)oc12 (stereo not drawn) | 97 | -13 | 1 | 4 | 106 | -7 | x | x | x
SMILES | STAT3 act-1 | APP 5'UTR act | NF-kB neuron act | STAT3 blocker | STAT1 act-1 | STAT1 inh | STAT3 act-2 | NFkB act 2 | STAT1 act-2
Cc1nc([N+](=O)[O-])c(Br)n1Cc1ccc(Cl)c(Cl)c1 | 139* | -21 | 0.34 | -28 | 75 | 27 | 117 | 107 | 77
CNC(=S)N/N=C1\C(=O)c2cccc3cccc1c23 | 138* | 9 | 1.2 | -39 | 99 | 1 | 143* | 116 | 111
CC(=O)Nc1sc(N/N=C\c2ccccc2)nc1-c1cccs1 | 140* | 15 | 1.1 | -48 | 104 | -4 | 177* | 107 | 114
CNC(=O)Nc1ccc(Cl)cc1 | 100 | -14 | 1.3 | 4 | 100 | 0 | x | x | x
CSc1cccc(NC(=O)C2(S(=O)(=O)c3ccc(C)cc3)CC2)c1 | 97 | 1 | 1.1 | 7 | 97 | 2 | x | x | x
Cc1nc2nc(-c3ccccc3)nn2c(C)c1Cl | 179* | -14 | x | -92 | 114 | -15 | 169* | 126* | 138*
O=C(COC(=O)/C=C/c1ccccc1[N+](=O)[O-])NCC(F)(F)F | 150* | 6 | 1.1 | -63 | 80 | 21 | 163* | 104 | 101
Cn1c(/N=C/c2cc(Cl)ccc2O)nc2ccccc21 | 157* | -14 | 1.4 | -54 | 104 | -4 | 130 | 109 | 90
CCOC(=O)C(=O)N1CCN(c2cc3c(cc2[N+](=O)[O-])n(C)c(=O)n3C)CC1 | 96 | 0 | 1.1 | 7 | 98 | 0 | x | x | x
CCOc1ccc(C(=O)N2CCSC2=S)cc1 | 105 | 2 | 1.2 | -5 | 100 | 0 | x | x | x
Cn1cnc([N+](=O)[O-])c1Oc1ccc2ccccc2c1 | 139* | -4 | 1.2 | -50 | 100 | 0 | 133* | 114 | 120
C/C(=N\Nc1ccccn1)c1ccc(C#N)cc1 | 88 | -16 | 1.1 | 18 | 104 | -4 | x | x | x
CN1c2ccccc2C(C)(C)C12C=Nc1c(ccc3ccccc13)O2 (stereo not drawn) | 166* | 21 | 0.49 | -78 | 88 | 13 | 150* | 115 | 108
CC1CCCCN1CC(=O)c1c(N)n(Cc2ccccc2)c(=O)n(C)c1=O (stereo not drawn) | 99 | -21 | 1.2 | 6 | 93 | 9 | x | x | x
O=C1NN(c2ccccc2)C(=O)/C1=C/c1cccs1 | 100 | 6 | 1 | -4 | 92 | 8 | x | x | x
O=S(=O)(c1ccc2ccccc2c1)N(CC1CO1)c1ccccc1 (stereo not drawn) | 102 | -3 | 1.2 | 1 | 96 | 3 | x | x | x
